Measurements from ChEMBL document CHEMBL3763097, “Synthesis and biological evaluation of 5,10-dihydro-11H-dibenzo[b,e][1,4]diazepin-11-one structural derivatives as anti-cancer and apoptosis inducing agents” (Eur J Med Chem, 2016).
pIC50: −log10 of the molar value.

What was measured:
[1] = Cytotoxicity against human U87MG cells assessed as growth inhibition after 72 hrs by MTT assay; type: functional, cell-based, U-87MG ATCC; details: U-87 MG
Method in brief: (§1)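 Cells in RPMI 1640 (PC-3, A549, MDA-MB-231) or DMEM (U87MG, MCF-7) with 10% FBS, passages 4-10, were seeded at 3000-5000 per well and left 24 h. Compounds in DMSO/medium were added for 72 h; DMSO served as control. MTT (5 mg/mL) was added for 4 h and formazan dissolved in DMSO. Absorbance was read at 570 nm minus 630 nm. % inhibition was taken versus DMSO, with IC50 by probit; mean ± SD of three experiments in triplicate.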

[2] = Cytotoxicity against human PC3 cells assessed as growth inhibition after 72 hrs by MTT assay; type: functional, cell-based; details: PC-3, 72 h; method in brief: as §1
A549 = experiment: Cytotoxicity against human A549 cells assessed as growth inhibition after 72 hrs by MTT assay; type: functional, cell-based; details: A549, 72 h; method in brief: as §1
MDA-MB-231 = experiment: Cytotoxicity against human MDA-MB-231 cells assessed as growth inhibition after 72 hrs by MTT assay; type: functional, cell-based; details: MDA-MB-231, 72 h; method in brief: as §1
MCF7 = experiment: Cytotoxicity against human MCF7 cells assessed as growth inhibition after 72 hrs by MTT assay; type: functional, cell-based; details: MCF7, 72 h; method in brief: as §1

Structure (SMILES)	pIC50 [1]	pIC50 [2]	pIC50 (A549)	pIC50 (MDA-MB-231)	pIC50 (MCF7)
O=C1c2ccccc2Nc2ccccc2N1Cc1cn(Cc2ccc([N+](=O)[O-])cc2)nn1	4.48	< 4.30	4.32	4.37	6.03
O=C1c2ccccc2Nc2ccccc2N1Cc1cn(Cc2cccc(F)c2)nn1	5.69	5.14	5.08	5.45	5.39
COc1ccc(OC)c(Cn2cc(CN3C(=O)c4ccccc4Nc4ccccc43)nn2)c1	4.51	< 4.30	4.88	5.46	5.13
O=C1c2ccccc2Nc2ccccc2N1Cc1cn(Cc2ccc(F)cc2)nn1	4.42	4.76	4.57	5.39	< 4.30
O=c1[nH]cc(F)c(=O)[nH]1 [FLUOROURACIL]	5.44	5.84	5.46	–	–
O=C1Nc2ccccc2Nc2ccccc21	5.05	4.38	4.43	< 4.30	< 4.30
O=C1c2ccccc2Nc2ccccc2N1Cc1cn(Cc2ccc(OC(F)(F)F)cc2)nn1	< 4.30	< 4.30	< 4.30	< 4.30	4.53
O=C1c2ccccc2Nc2ccccc2N1Cc1cn(Cc2ccccc2F)nn1	4.32	5.06	4.95	< 4.30	5.28
O=C1c2ccccc2Nc2ccccc2N1Cc1cn(Cc2cccc([N+](=O)[O-])c2)nn1	4.40	6.33	< 4.30	5.82	6.19
C#CCN1C(=O)c2ccccc2Nc2ccccc21	4.65	6.01	4.72	4.78	5.12
COc1cc(Cn2cc(CN3C(=O)c4ccccc4Nc4ccccc43)nn2)cc(OC)c1OC	5.75	< 4.30	5.06	6.37	4.99
O=C1c2ccccc2Nc2ccccc2N1Cc1cn(Cc2cccc3c2OCO3)nn1	4.87	4.97	4.97	4.99	4.75
O=C1c2ccccc2Nc2ccccc2N1Cc1cn(Cc2ccc(Cl)cc2)nn1	4.61	5.95	5.30	5.64	4.41
